Data as given in PubChem BioAssay.
Inconclusive results are not listed.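 Rule for the calls, unless noted: active = cell viability at or below a set limit in both duplicate runs, the limit being the all-compound median minus 4 SD (cut at about 23% in these data, passing the limit was not always enough); inconclusive = no clear call, values can overlap the other calls; inactive = the rest.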

Assays:
[1] = OD615 S. cerevisiae growth inhibition, permissive medium, pilot counter-assay, permissive growth control for S. cerevisiae lifespan shortening project (AID 705;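 active = growth inhibition above 25% in both replicates, a cutoff set 3 SD above the mean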); conditions: OD615, 24 h, at 10 µM, hits give high values
In short: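 Material: engineered DeaD yeast; compound dosing: one dose 10 µM, DMSO 0.25% final; measure: yeast growth inhibition indicated by reduced 24 h OD615; detection: OD615 turbidity read; incubation: cells pre-grown 4 h, then 24 h compound exposure, 30 °C humidified; medium: permissive synthetic complete medium with raffinose and galactose carbon sources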

[2] = Restrictive medium S. cerevisiae growth inhibition, OD615, pilot screen of yeast lifespan reduction project, restrictive growth control (AID 706;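 active = growth inhibition above a set limit, 3 SD over mean compound inhibition, in both replicates, cut at about 43% in these data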;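 note: modified DeaD lifespan yeast strain shifted to restrictive glucose medium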); conditions: OD615, 48 h, at 10 µM, hits give high values
In short: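 material = engineered S. cerevisiae DeaD strain | medium = glucose-based CSMM-D restrictive medium | times = 4 h pre-incubation, 48 h exposure at 30 °C | technique = OD615 absorbance reading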

[3] = viability gain of MRP-1-high H69AR cells under doxorubicin, pilot screen, MRP-1 activator project, CellTiter-Glo, duplicate (AID 807;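 active = viability increase at or above a cutoff of the median across tested compounds plus 3 SD, cut at about 8.5% in these data, passing the limit was not always enough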;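 note: compound pretreatment 18-22 h then 72 h combined with doxorubicin; 0% = doxorubicin alone and 100% = vehicle without doxorubicin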); conditions: H69AR viability with doxorubicin, CellTiter-Glo luminescence; at 10 µM; hits give high values
[4] = growth suppression of beta-catenin knockout HCT116, pilot screen, human colon tumor cells (AID 823); conditions: CellTiter-Glo, 60 h, at 10 µM, hits give low values;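 note: 0% = wells killed by 20 µM Hyamine and 100% = untreated DMSO cell wells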
[5] = growth suppression of PTEN-deleted HCT116, pilot screen, cell-based, HCT116 clonal line, CellTiter-Glo (AID 824;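 active = viability at or below 27.92% in each of two runs, the all-compound median minus 4 SD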;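 note: 0% = 20 µM Hyamine control and 100% = vehicle cell control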); conditions: 60 h, at 10 µM, hits give low values
[6] = inhibitors of the yeast RAM network, pilot screen, dse1pr::URA3 reporter, 5-FOA selection (AID 869;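 active = inhibition over a set limit, the all-compound mean plus 3 SD, in both replicate runs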;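 note: 0% = DMSO wells with no growth and 100% = 10 µM 1-NA-PP1 with full growth; RAM network block rescues cells from 5-FOA so hits raise OD615 growth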); conditions: S. cerevisiae dse1pr::URA3 5-FOA growth, OD615, 2 d; at 10 µM; hits give high values; strain carries analog-sensitive mutant Cbk1 kinase
[7] = RAM signaling pathway blockade in yeast – S. cerevisiae, Pdr1DBD-CYC8 efflux-inhibited sensitized strain, primary screen (AID 1298;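 active = RAM network inhibition above 8.4% in each of two replicates, 3 SD over the compound average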;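 note: 0% = DMSO untreated cells without growth and 100% = 10 µM 1-NA-PP1 full growth; higher means more yeast growth rescued from 5-FOA killing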); conditions: S. cerevisiae cbk1-as DSE1-URA3 strain, 5-FOA growth OD615, 2 d; at 50 µM; hits give high values

CCCCN(C)Cc1c(C)[nH]c2ccc(OCC)cc2c1=O
inactive: growth inhibition [1] -11.7% | growth inhibition [2] -20% | viability increase [3] -0.94% | viability [4] 93.6% | viability [5] 97.9% | inhibition [6] 1.4% | RAM network inhibition [7] 4.04%

CCOC(=O)CSc1nc(C)cc(Oc2ccc(=O)n(C)n2)n1
inactive: growth inhibition [1] -17.4% | growth inhibition [2] -8.09% | viability increase [3] 0.54% | viability [4] 102% | viability [5] 97.5% | inhibition [6] 1.12% | RAM network inhibition [7] 0.42%

c1coc(-c2nc(-c3ccco3)c(-c3ccco3)nc2-c2ccco2)c1
inactive: growth inhibition [1] -25.2% | growth inhibition [2] -38.9% | viability increase [3] -2.54% | viability [4] 97.6% | viability [5] 86.5% | inhibition [6] 2.14% | RAM network inhibition [7] 0.57%

CNc1oc(-c2ccccc2)nc1C#N
inactive: growth inhibition [1] 1.34% | growth inhibition [2] 21.3% | viability increase [3] 2.14% | viability [4] 101% | viability [5] 102% | inhibition [6] -0.58% | RAM network inhibition [7] 5.84%

CCOC(=O)c1oc2cc(O)c(CC)cc2c(=O)c1-c1ccc2c(c1)OCCO2
inactive: growth inhibition [1] -22.8% | growth inhibition [2] -16.3% | viability increase [3] -2.23% | viability [4] 101% | viability [5] 91.7% | inhibition [6] 3% | RAM network inhibition [7] 5.4%

CCCCNC(=O)CS(=O)Cc1nc(-c2ccc(C)cc2)oc1C (stereo not drawn)
inactive: growth inhibition [1] -7.66% | growth inhibition [2] 0.83% | viability increase [3] -2.08% | viability [4] 87.4% | viability [5] 88.5% | inhibition [6] -0.365% | RAM network inhibition [7] 2.19%

COCC(=O)Nc1cc(C)c2c(=O)oc3ccccc3c2n1
inactive: growth inhibition [1] 1.37% | growth inhibition [2] 5.79% | viability increase [3] -1.64% | viability [4] 96% | viability [5] 94% | inhibition [6] -0.92% | RAM network inhibition [7] 2.67%

CN1C(=O)/C(=C2\SC(=S)N(C(CCC(=O)O)C(=O)O)C2=O)c2ccccc21 (stereo not drawn)
inactive: growth inhibition [1] 2.35% | growth inhibition [2] -1.85% | viability increase [3] -2.67% | viability [4] 107% | viability [5] 98.8% | inhibition [6] 1.11% | RAM network inhibition [7] 0.96%

O=C(NC1CCCCCC1)c1nnc(Cc2ccc(Cl)cc2)o1
inactive: growth inhibition [1] -12.1% | growth inhibition [2] 0.195% | viability increase [3] 2.9% | viability [4] 95.2% | viability [5] 94.5% | inhibition [6] 1.31% | RAM network inhibition [7] 2.19%

C=C(C)CSc1nnc(-c2ccc(OC)c(OC)c2)n1N
inactive: growth inhibition [1] 11.8% | growth inhibition [2] 7.34% | viability increase [3] -0.31% | viability [4] 96% | viability [5] 99.2% | inhibition [6] -0.36% | RAM network inhibition [7] 3.74%

Cn1nc(-c2ccc(Cl)cc2)c2cc(C(=O)N3CCN(c4ccccc4)CC3)sc21
inactive: growth inhibition [1] -0.325% | growth inhibition [2] -3.28% | viability increase [3] -5.26% | viability [4] 71.2% | viability [5] 72.2% | inhibition [6] 3.44% | RAM network inhibition [7] 5.19%

O=C(NCc1ccco1)Nc1ccc(Br)cc1
inactive: growth inhibition [1] 3.96% | growth inhibition [2] 5.27% | viability increase [3] -2.7% | viability [4] 95.7% | viability [5] 97.7% | inhibition [6] 1.09% | RAM network inhibition [7] 5.07%

CCOC(=O)C1C(=O)Oc2ccc3ccccc3c2C1C1CCOC1=O (stereo not drawn)
inactive: growth inhibition [1] -5.13% | growth inhibition [2] -1.85% | viability increase [3] -2.53% | viability [4] 99.5% | viability [5] 97.6% | inhibition [6] 0.105% | RAM network inhibition [7] -1.08%

O=C(CCc1ccccc1)Nc1ccc(NC(=O)c2ccco2)cc1
inactive: growth inhibition [1] -5.04% | growth inhibition [2] 0.64% | viability increase [3] -1.63% | viability [4] 103% | viability [5] 93.7% | inhibition [6] 1.44% | RAM network inhibition [7] 2.56%

CC1=C(C(=O)OC2CCCCCCC2)C(c2cccc(O)c2)NC(=O)N1 (stereo not drawn)
inactive: growth inhibition [1] -1.81% | growth inhibition [2] 0.17% | viability increase [3] 4.53% | viability [4] 65.2% | viability [5] 65.6% | inhibition [6] 0.63% | RAM network inhibition [7] 0.89%

COc1ccccc1CNC(=O)CCn1c(=O)oc2ccccc21
inactive: growth inhibition [1] 5.65% | growth inhibition [2] 6.41% | viability increase [3] -3.05% | viability [4] 104% | viability [5] 96.2% | inhibition [6] 2.48% | RAM network inhibition [7] 5.75%

Cc1ccc2c(c1)N(CCCC(=O)NCCCN1CCCC1=O)C(=O)CO2
inactive: growth inhibition [1] -11.1% | growth inhibition [2] -13.3% | viability increase [3] -2.09% | viability [4] 98.2% | viability [5] 94% | inhibition [6] 1.64% | RAM network inhibition [7] 1.27%

CCOc1cccc(C(=O)Nc2cccc(-c3nnc(-c4ccccc4)o3)c2)c1
inactive: growth inhibition [1] -8.09% | growth inhibition [2] 6.69% | viability increase [3] -3% | viability [4] 51.9% | viability [5] 48.5% | inhibition [6] 0.02% | RAM network inhibition [7] 2.46%

O=C(CSc1nc2sc3c(c2c(=O)n1-c1ccccc1)CCCC3)NCc1ccco1
inactive: growth inhibition [1] -7.07% | growth inhibition [2] -5.03% | viability increase [3] -7.21% | viability [4] 53.7% | viability [5] 53.8% | inhibition [6] 3.98% | RAM network inhibition [7] 6.12%

O=C(O)CSC1c2ccccc2C(=O)N1Cc1ccccc1 (stereo not drawn)
inactive: growth inhibition [1] -13.6% | growth inhibition [2] -2.05% | viability increase [3] 2.07% | viability [4] 94.4% | viability [5] 93.7% | inhibition [6] 0.06% | RAM network inhibition [7] 0.3%

CC1(C)CC(=O)C2=C(C1)OC(N)=C(C#N)C21CCN(Cc2ccccc2)CC1
inactive: growth inhibition [1] -19.9% | growth inhibition [2] -21.6% | viability increase [3] -3.46% | viability [4] 97.7% | viability [5] 97.6% | inhibition [6] 2.13% | RAM network inhibition [7] 5.53%

COc1cc(CO)cc(Br)c1OCC(=O)O
inactive: growth inhibition [1] -2.25% | growth inhibition [2] -3.28% | viability increase [3] -1.45% | viability [4] 102% | viability [5] 92.5% | inhibition [6] 0.03% | RAM network inhibition [7] -1.46%

CC(C)(C)C1(C)OC(C(N)=O)C(C(N)=O)O1 (stereo not drawn)
inactive: growth inhibition [1] -7.22% | growth inhibition [2] -1.06% | viability increase [3] 0.03% | viability [4] 98.2% | viability [5] 95.7% | inhibition [6] 0.785% | RAM network inhibition [7] 1.14%

CCOC(=O)CC(=O)Nc1ccc(C(=O)OCC)cc1
inactive: growth inhibition [1] 4.17% | growth inhibition [2] 7.02% | viability increase [3] 1.09% | viability [4] 101% | viability [5] 105% | inhibition [6] 1.54% | RAM network inhibition [7] 4.84%
